Results taken from ChEMBL document CHEMBL4402582, “Garcinoic Acid Is a Natural and Selective Agonist of Pregnane X Receptor” (J Med Chem, 2020).
Calls of active or inactive are those of the source. No cut-off for these calls is given here.

Experiments:
[1] = molecular target: T1, Nuclear receptor subfamily 1 group I member 2 (Homo sapiens, UniProt O75469); test: Agonist activity at PXR in human HepG2 cells assessed as increase in PXR protein expression at 1 to 25 uM incubated for 24 hrs by immunoblot analysis; assay type: cell-based; details: hepg2, 24 h
T1 sequence (O75469 whole entry): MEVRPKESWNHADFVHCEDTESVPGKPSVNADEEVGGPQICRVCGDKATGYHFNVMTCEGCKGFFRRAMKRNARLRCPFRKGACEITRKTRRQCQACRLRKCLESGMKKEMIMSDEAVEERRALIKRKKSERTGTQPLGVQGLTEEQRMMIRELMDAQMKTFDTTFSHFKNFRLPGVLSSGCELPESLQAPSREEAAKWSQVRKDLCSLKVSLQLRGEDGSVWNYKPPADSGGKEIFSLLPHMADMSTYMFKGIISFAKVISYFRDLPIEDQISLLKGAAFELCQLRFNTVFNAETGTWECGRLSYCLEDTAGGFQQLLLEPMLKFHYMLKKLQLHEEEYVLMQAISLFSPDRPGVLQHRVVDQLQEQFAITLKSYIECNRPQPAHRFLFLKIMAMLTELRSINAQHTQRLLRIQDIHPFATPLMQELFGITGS
How it was run: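 HepG2 cells, passages 2–10, treated 24 h with 1 and 25 μM. Lysates sonicated on ice; 20 μg protein run on 10–12% SDS-PAGE and immunoblotted with anti-PXR or anti-CYP3A4. Bands normalized to housekeeping protein and expressed relative to control (=1).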

Mus musculus = test: Induction of PXR protein expression in C57BL/6 mouse hepatic parenchyma assessed as induction of localization of PXR protein at hepatocytes around centro-lobular veins at 25 mg dosed as oral gavage as single bolus and measured after 24 hrs by IHC analysis relative to control; assay type: functional, organism-based
How it was run: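 Male C57BL/6 mice, 6–7 weeks old, three per group. Single oral gavage bolus (5–25 mg) in olive oil; vehicle controls; killed at 24 h. Liver and gut formalin-fixed, paraffin-embedded; 4 μm sections stained with H&E. PXR IHC with polyclonal antibody at 1:200 on an automated stainer with polymer detection.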

[2] = molecular target: T2, PXR (Nuclear receptor subfamily 1 group I member 2) (Homo sapiens, UniProt O75469); test: Agonist activity at His-tagged PXR-LBD/SRC-1p (unknown origin) expressed in Escherichia coli BL21(DE3) by coactivator recruitment based Alpha-screen assay relative to T0901317; details: read-out: Efficacy
T2 sequence (O75469 whole entry): T1 sequence (O75469 whole entry)

## C/C(=C\CC/C(C)=C/CC[C@]1(C)CCc2cc(O)cc(C)c2O1)CC/C=C(\C)C(=O)O
[1]
  Activity: Dose-dependent effect
Mus musculus
  Activity: Active
[2]
  Emax: 103%
